Laboratory results from ChEMBL document CHEMBL4513216, “Probing the Open Global Health Chemical Diversity Library for Multistage-Active Starting Points for Next-Generation Antimalarials” (ACS Infect Dis, 2020).

Experiment: Toxicity liver stage against HepG2, at 10uM
Type: cell-based
Design: test concentration 10 uM, cell line HepG2-A16-CD81EGFP
Details: human, HepG2-A16-CD81EGFP cells; read-out: INHIBITION
In short: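 Uninfected HepG2-A16-CD81EGFP cells, 3 × 10^3 per well, 1536-well, plated on prespotted compound at 10 μM final, parasite-free screening media added to match infected plates; puromycin 10 μM positive, DMSO 0.5% negative; run in parallel with 48 h PbLuc assay at 37 °C, 5% CO2; viability by CellTiter-Glo luminescence, normalized to controls.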

SMILES	cytotoxicity at 10 µM [%]
Cc1cc(CCC(=O)N2CCOCC2)ccc1Br	12.5
CCCNS(=O)(=O)c1cnccc1N1CCN(C(C)C)CC1	-1.32
O=C(Cc1ccco1)N1C[C@H]2CCC[C@@]2(COCC2CC2)C1	-108
COCCN1CCC(NC(=O)NCC2(c3ccccc3)CC2)C1 (stereo not given)	0.814
Cc1cc(N2CCCC(O)CC2)n2nc(C)c(C)c2n1 (stereo not given)	7.46
CCNC(=O)COc1cc(CC)c2c(C)nn(-c3ccc(C)cc3)c2n1	0.409
Cc1ccc(Cl)c(NC(=O)NC2(C)CCOC2)c1 (stereo not given)	-46.7
CCc1ccc(C(=O)N2CCN(Cc3ccc(F)cc3)CC2)s1	13.4
NC(=O)CS(=O)(=O)Cc1cc(Cl)c2c(c1)OCCCO2	-0.463
Cc1ccc(NC2CCN(C(=O)c3ccncc3)CC2)nn1	8.85
CC(C)c1nc(N2CCC(N3CCCC(O)C3)CC2)c2cnn(C)c2n1 (stereo not given)	-127
Cc1cnn(C2CCCN(C(=O)c3cc(C)sc3C)C2)c1 (stereo not given)	-1.4
CS(=O)(=O)N1CCN(c2cc(N3CCCC3CO)ncn2)CC1 (stereo not given)	3.51
CCn1ncc(C(=O)N2CCN(CC3CCCO3)CC2)c1C (stereo not given)	-11.6
O=C(C1=COCCO1)N1CC(Oc2nc3c(C(F)(F)F)cccc3s2)C1	36
CC1=CC(C)(C)N(CN2C(=O)c3ccccc3C2=O)c2ccccc21	5.82
CS(=O)(=O)N1CC(c2ccnc(Nc3ccccn3)n2)C1	13.8
CC(NC(=O)c1cccc[n+]1[O-])C1CC1 (stereo not given)	5.31
COc1cc2cc(C(=O)N[C@@H](C)C(=O)O)n(C)c2c(OC)c1OC	12.5
Cc1[nH]ccc1C(=O)N1CCCC(c2nccn2Cc2cscn2)C1 (stereo not given)	-17.5
COCCOc1ncccc1C(=O)Nc1ccc(-n2cncn2)c(F)c1	-0.138
COCCN1CCN(S(=O)(=O)C2CC2)Cc2cccnc21	4.73

SMILES	cytotoxicity at 10 µM [%]
CCS(=O)(=O)c1ccccc1N1CCC(NC2CCCC2)CC1	-2.63
Cc1cccc(CN2C[C@@H]3COC[C@]3(CNC(=O)N3CCCC3)C2)n1	1.05
CCCc1noc(C2CCCCN2C(=O)CCc2cnn(C)c2)n1 (stereo not given)	-1.89
CCCOC(=O)N1CCCn2nc(C(=O)Nc3ccccc3)cc2C1	7.23
Cc1nn(C)c(C)c1C1CCCN1Cc1nc(-c2cccs2)no1 (stereo not given)	-9.43
O=C(Nc1ccc(-c2csnn2)cc1)N1CCCC1	-3.8
O=C(Nc1ccccc1)C1CN(C(=O)c2cccs2)CC12CCOCC2 (stereo not given)	-2.13
CNCCCNC1CCN(c2ccc(-n3ccnc3)cc2)CC1	-3.03
CNc1cc(N2CCCC2CNCc2c[nH]nc2C(C)(C)C)ncn1 (stereo not given)	7.91
Cc1c[nH]c(CN2CC[C@@]3(O)CCN(C(=O)C4CCC4)C[C@H]3C2)n1	1.27
Cn1ccnc1C(=O)N1CCCC(Cn2cc(CO)nn2)C1 (stereo not given)	-1.88
O=C([C@H]1COC[C@H]2CN(CC3CCCC3)C[C@H]21)N1CCOCC1	20.5
CCC(=O)c1ccc(OCC(=O)N(C)C(C)c2ccon2)cc1 (stereo not given)	1.71
O=C(c1ccccn1)N1Cc2nccn2CC(COc2cccnc2)C1 (stereo not given)	-9.52
CS(=O)(=O)N1CCC2(CC1)CN(CC1CCOC1)c1ccccc12 (stereo not given)	-108
Cc1cc(CNC(C)Cn2cncn2)ccc1Br (stereo not given)	2.33
CCCC(=O)n1ccn(S(=O)(=O)c2ccc(C)cc2)c1=O	8.08
CN(c1ccc(C(=O)NCCCN2CCCCC2)c(Cl)c1)S(C)(=O)=O	-0.313
c1ccc(CCCN2CC[C@H](c3nnc(-c4cccnc4)o3)C2)cc1	-6.1
COCCC1(CO)CCCN(Cc2ccc(F)c(C)c2)C1 (stereo not given)	-1.31
CC(C)c1nnc2n1CCN(C(=O)c1ccc(OCC3CC3)nc1)C2	-0.556
CCc1cc(=O)[nH]c(-c2ccc(NC(C)COC)nc2)n1 (stereo not given)	-146

SMILES	cytotoxicity at 10 µM [%]
Cc1ccc(S(=O)(=O)Nc2ccc(=O)n(C)c2)c(Br)c1	0.802
Cc1cc2c(c(-c3c[nH]c(C)n3)c1)OC(CN)C2 (stereo not given)	4.24
CC(C)C(=O)NCc1ccc(-n2cncn2)nc1	0.239
CCc1nc(C)sc1C(=O)N1CCN(c2ncccc2C)CC1	1.39
CC(C)c1ncncc1C(=O)N1CCN(Cc2cscn2)CC1	-5.75
NC(=O)Nc1cccc(CNC(=O)CCCOCc2ccccc2)c1	-8.06
Cc1c(COC(C)C)cccc1NC(=O)N1CCC(N2CCCC2)C1 (stereo not given)	-5.56
C=C/C=c1\c(=C/C)oc2c(NCc3ccccc3)nc(C)nc12	24.8
CN(C)C(=O)COCc1ncn2c1CN(c1ncc(F)cn1)CCC2	6.01
CN(C)C(=O)N1CCC2(CCCN(Cc3cnn(C)c3)C2)C1 (stereo not given)	4.91
CN(C)CC1(O)CCCN(C(=O)Cn2ccc3ccccc32)CC1 (stereo not given)	-1.96
c1coc(CN2C[C@H](OCC3CCOCC3)[C@H]3COC[C@H]32)c1	0.127
CCc1[nH]c(C2(N)CCCC2)nc(=O)c1C	-1.29
CCc1nc(CNCC2CCCN2c2cccnn2)no1 (stereo not given)	-12.6
CC(C)CC(O)C1CCN(Cc2cnc(-c3cccs3)nc2)CC1 (stereo not given)	-3.18
O=C(c1ccc(=O)[nH]n1)N1CCNCC1c1ccccc1 (stereo not given)	-2.44
CN(CCNC(=O)N1CCN(Cc2ccon2)CC1)C1CCCC1	15.6
Cc1nccnc1C1CCN(C(=O)C(C)C)CC1	3.25
O=C(c1csc(-c2cccs2)n1)N1CCCC1Cn1cccn1 (stereo not given)	-4.69
O=C(NCC1(CO)CC1)NC(c1nccs1)C1CC1 (stereo not given)	1.23
COc1cccc(OC2CN(C(=O)c3ccnc(OC)c3)C2)c1	-6.52
COc1cc(F)c(NCc2nc3ccccc3n2C)cc1OC	26.5

SMILES	cytotoxicity at 10 µM [%]
Cc1nn(CC(C)C)c(N(C)C)c1CNCc1ccc(CO)c(F)c1	-14.4
O=C(NCCc1nnc2n1CCC2)N1CCC2(CCCCC2)C1	14.7
O=C(NCC1CCCO1)c1coc(Cn2cnc3ccccc32)n1 (stereo not given)	-3.67
c1cnc(NC[C@H]2OC[C@@H]3CCN(Cc4ccsc4)C[C@@H]32)nc1	-2.01
Cc1nnc(NCCc2nc3ccc(F)cc3n2C)c(C#N)c1C	-0.744
F[C@@H]1CN(Cc2ccccc2)C[C@@H]1OCc1nc2ccccc2[nH]1	4.61
NC(=O)COc1cccc(CN2CCCC2c2ccc[nH]2)c1 (stereo not given)	8.58
COCC1CN(C(=O)COc2ccccc2)Cc2ncn(C)c21 (stereo not given)	0.104
Cc1ccc(C(=O)NCC2Cc3ccccc3O2)cc1S(C)(=O)=O (stereo not given)	1.05
O=C(CCn1ccnc1)N1CCC(c2nnc(-c3ccccn3)o2)CC1	3.29
CN(C)C(=O)N1CC[C@@H](O)[C@@H]1Cc1ccccc1	3.14
CN(C)CCNC(=O)Cc1cccc(I)c1	-3.23
Cc1ccc(NC2CCN(C(=O)COCC3CC3)CC2)nn1	0.132
CN1CCc2[nH]nc(C(=O)N3CCC4(CN(C)C(=O)O4)C3)c2C1 (stereo not given)	-46.4
Cc1cc(C)n(Cc2ccc(-c3noc(C(=O)NCCO)n3)cc2)n1	-9.45
Cn1cc(N2C[C@@H]3CN(Cc4ccccn4)C[C@@H]3C2=O)cn1	-95.6
Cc1cnccc1-c1cnn(CCNC(=O)C(C)(C)C)c1C1CC1	-0.459
O=C(Nc1ccccc1)[C@H]1C[C@H]2CN(C(=O)Nc3ccccc3)C[C@@H]1O2	2.4
CCc1ccc(CN2CC[C@@H]3NC(=O)CC[C@@H]32)o1	3.06
CCc1nccn1CCCNC(=O)CN1CCN(c2ncccn2)CC1	-7.54
CSC(C)(C)CNC(=O)NC1CCC1	-7.32
CN(C)C(=O)CCC[S+]([O-])Cc1cc(Cl)ccc1Cl (stereo not given)	12.5

SMILES	cytotoxicity at 10 µM [%]
CS(=O)(=O)c1cn[nH]c1C1CCCN(C(=O)Cn2cccn2)C1 (stereo not given)	-11.7
NC(=O)CC1CCN(C(=O)NCc2cccc(-n3cccn3)c2)CC1	-2.45
O=C(N[C@@H]1C[C@@H]2CC[C@H]1C2)C1(Oc2ccc(Cl)cc2)CCNCC1	-5.26
O=C1CCCN1c1cccc(N2CCC(NCCc3cscn3)CC2)c1	-26
Cc1nc(C)c(C(=O)NCCn2nc3ccccn3c2=O)s1	-2.51
COc1ccc(C2Nc3cc(Cl)ccc3C3=NCCN32)cc1O (stereo not given)	-31.1
CCC(C)CS(=O)(=O)NCCc1csc(N2CCCC2)n1 (stereo not given)	1.28
CC(C)c1ccc(-n2cc(O)c(C(=O)N3CCC(C(N)=O)CC3)n2)cc1	-52.6
Cc1nc(CN2CCCC(Nc3ncnc4c3CCC4)C2)no1 (stereo not given)	34.3
CN(C(=O)Cc1ccccc1F)C1CCN(c2ccccn2)CC1	-0.644
CCN(C(=O)c1ccc2nnc(C3CCN(S(C)(=O)=O)C3)n2c1)C(C)C (stereo not given)	-110
Cc1ccc(NC(=O)N(C)Cc2cnn(C)c2)cc1OCC(F)F	-0.243
CCNC(=O)[C@@H]1C[C@H](NC(=O)c2ccc(C)s2)CN1Cc1ccc(C)o1	-5.39
COc1cc(C(=O)Nc2nc(C)no2)ccc1OC(F)F	-4.29
O=C1CN(Cc2nnc(-c3ccc(Br)o3)o2)CCN1	13.5
CN(C(=O)CN1CCC(c2cc3ccccc3[nH]2)CC1)C(C)(C)C#N	6.24
CCc1nc2n(n1)CCCC2NC(=O)Nc1cc(OC)ccc1C (stereo not given)	12.7
CC(=O)N[C@@H]1CN(Cc2cccs2)C[C@H]1c1ccc(C)o1	6.54
Cc1nccn1Cc1nnc(C2CCCN(Cc3ccncc3)C2)n1C (stereo not given)	-1.63
Cc1cccc(C(=O)NCc2ccnc(N(C)C)c2)n1	3.22
CC(NCc1cccc(NC(=O)C2CCCCC2)c1)c1cnn(C)c1 (stereo not given)	-0.26
CCN1CCO[C@@H]2CN(C(=O)COC3CCCC3)C[C@@H]2C1	4.32
